This data set is described as follows: Rat pharmacokinetics. Type of data set: in vivo, Sprague-Dawley rats. Conditions: Sprague-Dawley, plasma; for clearance: iv, 1 mg/kg. Summed up: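 Sprague-Dawley rats (n = 3) received the test compound intravenously at 1 mg/kg; a separate oral gavage arm used 2 mg/kg. Blood was sampled at 5, 15, 30 min and 1, 2, 4, 6, 8 h into EDTA tubes and centrifuged to plasma. Plasma proteins were precipitated with acetonitrile and drug was quantified by LC-MS/MS. CL and t1/2 came from noncompartmental analysis.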

As a reminder, the half-life is the time needed for the level to fall by half in the phase considered. The low end stands for fast loss, the high end for slow loss. As usually defined, the clearance is the volume of plasma or blood freed of the substance per unit of time. Higher therefore signals a high capacity for elimination.

Compound `Cn1ccc(-c2cc(Nc3ccc(-n4cnc(N5CCOCC5)n4)cc3)ncc2Cl)n1` [Compound 16] showed a half-life of 6.5 h and a clearance of 0.9 mL/min/kg.
In the same order, the values of `Cc1ccc(-c2ncn(-c3ccc(Nc4cc(-c5ccn(C)n5)c(F)cn4)cc3)n2)cn1` [Compound 20] are 2.3 h and 4.2 mL/min/kg.
In the same order, the values of `Cc1nc(C)n(-c2ccc(Nc3cc(-c4nn(C)cc4-c4ccc(F)cc4)ccn3)cc2)n1` [Compound 37] are 1.5 h and 6.4 mL/min/kg.
The like results for `Cn1ccc(-c2cc(Nc3ccc(-n4cnc(-c5ccccn5)n4)cc3)ncc2F)n1` [Compound 21] were, in that order, 3.4 h and 4 mL/min/kg.
On to `Cc1nc(C)n(-c2ccc(Nc3cc(-c4ccn(C)n4)c(Cl)cn3)cc2)n1` [Compound 15], for which the half-life is 1.3 h and the clearance is 9 mL/min/kg.

The values are drawn from publication PMC3081976 (Bioorganic & medicinal chemistry letters, 2010).
